pIC50: −log10 of the molar value. Active and inactive are the calls of the source. The rule behind the calls is not given here.
Assays:
[1] = target: T1, Histone-lysine N-methyltransferase SETD7 (Homo sapiens, UniProt Q8WTS6); assay: Inhibition of recombinant Set7/9 (unknown origin) expressed in Escherichia coli BL21 (DE3) using biotinylated histone H3-derived peptide/SAM as substrate by alphaLISA
T1 sequence (Q8WTS6 whole entry): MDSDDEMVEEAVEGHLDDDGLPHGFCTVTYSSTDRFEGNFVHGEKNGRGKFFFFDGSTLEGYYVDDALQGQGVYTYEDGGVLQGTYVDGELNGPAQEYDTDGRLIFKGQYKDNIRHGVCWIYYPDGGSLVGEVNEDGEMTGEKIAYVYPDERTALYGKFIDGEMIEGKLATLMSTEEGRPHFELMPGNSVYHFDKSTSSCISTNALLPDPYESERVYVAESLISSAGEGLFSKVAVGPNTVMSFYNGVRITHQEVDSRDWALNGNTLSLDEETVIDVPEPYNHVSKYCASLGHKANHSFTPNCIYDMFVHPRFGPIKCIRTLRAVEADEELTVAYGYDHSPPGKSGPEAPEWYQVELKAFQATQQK

[2] = target: T2, Histone-lysine N-methyltransferase EHMT2 (Homo sapiens) (UniProt Q96KQ7); assay: Inhibition of G9a (unknown origin) by fluorogenic assay
T2 sequence (whole entry): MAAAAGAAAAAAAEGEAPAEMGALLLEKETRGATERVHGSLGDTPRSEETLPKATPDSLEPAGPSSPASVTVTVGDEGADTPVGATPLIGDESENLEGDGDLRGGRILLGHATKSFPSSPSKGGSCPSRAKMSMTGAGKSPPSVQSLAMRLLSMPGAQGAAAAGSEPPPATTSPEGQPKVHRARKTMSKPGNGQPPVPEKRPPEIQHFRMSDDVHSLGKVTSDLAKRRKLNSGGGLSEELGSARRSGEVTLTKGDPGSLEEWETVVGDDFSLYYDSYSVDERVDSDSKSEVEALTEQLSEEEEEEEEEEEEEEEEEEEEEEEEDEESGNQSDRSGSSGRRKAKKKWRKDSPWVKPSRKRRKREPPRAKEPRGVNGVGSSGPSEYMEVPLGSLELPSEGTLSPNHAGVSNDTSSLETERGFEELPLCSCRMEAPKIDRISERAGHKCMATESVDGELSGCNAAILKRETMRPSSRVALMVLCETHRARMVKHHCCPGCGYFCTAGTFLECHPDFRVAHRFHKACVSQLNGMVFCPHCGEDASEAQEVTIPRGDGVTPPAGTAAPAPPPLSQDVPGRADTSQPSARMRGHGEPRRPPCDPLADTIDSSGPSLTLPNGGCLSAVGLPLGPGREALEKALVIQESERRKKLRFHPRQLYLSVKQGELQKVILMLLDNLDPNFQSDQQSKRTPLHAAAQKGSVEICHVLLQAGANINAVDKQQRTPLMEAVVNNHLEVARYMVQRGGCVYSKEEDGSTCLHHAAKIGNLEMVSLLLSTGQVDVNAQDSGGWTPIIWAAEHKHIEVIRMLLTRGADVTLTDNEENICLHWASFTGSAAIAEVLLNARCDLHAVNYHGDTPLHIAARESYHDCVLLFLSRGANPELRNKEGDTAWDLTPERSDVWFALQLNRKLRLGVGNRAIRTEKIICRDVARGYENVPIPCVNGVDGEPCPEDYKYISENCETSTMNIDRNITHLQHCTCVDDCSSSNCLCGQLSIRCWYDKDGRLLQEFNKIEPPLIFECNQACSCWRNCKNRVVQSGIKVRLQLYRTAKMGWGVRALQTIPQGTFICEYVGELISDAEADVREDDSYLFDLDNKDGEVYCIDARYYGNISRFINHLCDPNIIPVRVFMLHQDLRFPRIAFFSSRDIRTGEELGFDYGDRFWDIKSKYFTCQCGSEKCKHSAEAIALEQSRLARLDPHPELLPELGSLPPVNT

[3] = target: T3, Histone-lysine N-methyltransferase SUV39H1 (Homo sapiens) (UniProt O43463); assay: Inhibition of Suv39h1 (unknown origin) by ELISA
T3 sequence (whole entry): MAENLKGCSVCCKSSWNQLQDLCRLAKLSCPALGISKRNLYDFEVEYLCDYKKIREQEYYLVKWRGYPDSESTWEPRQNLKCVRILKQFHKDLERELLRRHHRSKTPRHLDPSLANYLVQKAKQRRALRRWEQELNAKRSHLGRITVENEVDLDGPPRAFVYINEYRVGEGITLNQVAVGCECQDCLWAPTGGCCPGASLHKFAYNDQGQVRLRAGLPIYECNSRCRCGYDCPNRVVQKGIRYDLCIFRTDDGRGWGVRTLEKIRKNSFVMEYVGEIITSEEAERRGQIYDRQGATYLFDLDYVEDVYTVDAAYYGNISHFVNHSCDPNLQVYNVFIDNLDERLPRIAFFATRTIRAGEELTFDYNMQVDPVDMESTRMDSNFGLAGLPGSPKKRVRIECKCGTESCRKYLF

[4] = system: MCF7; assay: Effect on ERalpha mRNA expression in human MCF7 cells at 4.3 to 43 uM after 48 hrs by RT-PCR analysis; assay type: functional, cell-based
Procedure, shortened: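 MCF7 cells were treated with or without compound for 48 h. Total RNA was isolated with TRIzol. ERα and GAPDH mRNA levels were measured by semiquantitative RT-PCR.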

[5] = system: Mus musculus; assay: Effect on body weight in Balb/c-nu/nu mouse xenografted with Fucci introduced human MCF7 cells at 20 mg/kg, ip qd administered as continuous dose for 8 days measured every 3 to 4 days until day 15; assay type: ADME, organism-based; conditions: in vivo
Procedure, shortened: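 Female Balb/C-nu/nu mice, 7 weeks old, each inoculated with about 2 × 10^7 Fucci-MCF7 cells in the mammary gland. Dosing started when tumors reached about 100 mm3, 13 days after inoculation. 20 mg/kg given ip once daily, days 1–8, in saline with 10% ethanol; a vehicle group ran alongside. Caliper tumor volume (a2b)/2 and body weight were recorded every 3 or 4 days to day 15. Six mice per group, mean ± SE.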

[6] = target: Histone-lysine N-methyltransferase, H3 lysine-79 specific (Homo sapiens) (UniProt Q8TEK3); assay: Inhibition of Dot1L (unknown origin) by AlphaELISA
[7] = system: Mus musculus; assay: Effect on body weight in Balb/c-nu/nu mouse xenografted with Fucci introduced human MCF7 cells at 20 mg/kg, ip qd administered as single dose; assay type: ADME, organism-based; conditions: in vivo
Procedure, shortened: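 Female Balb/C-nu/nu mice, 7 weeks old, carried mammary Fucci-MCF7 xenografts (about 2 × 10^7 cells) grown to about 100 mm3. A single ip dose of 20 mg/kg in saline with 10% ethanol was given on day 1; a vehicle group ran alongside. Caliper tumor volume (a2b)/2 and body weight were recorded every 3 or 4 days to day 15. Tumor volume relative to day 1; six mice, mean ± SE.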

Chain of Histone-lysine N-methyltransferase, H3 lysine-79 specific (Homo sapiens) (Q8TEK3 whole entry, looked up): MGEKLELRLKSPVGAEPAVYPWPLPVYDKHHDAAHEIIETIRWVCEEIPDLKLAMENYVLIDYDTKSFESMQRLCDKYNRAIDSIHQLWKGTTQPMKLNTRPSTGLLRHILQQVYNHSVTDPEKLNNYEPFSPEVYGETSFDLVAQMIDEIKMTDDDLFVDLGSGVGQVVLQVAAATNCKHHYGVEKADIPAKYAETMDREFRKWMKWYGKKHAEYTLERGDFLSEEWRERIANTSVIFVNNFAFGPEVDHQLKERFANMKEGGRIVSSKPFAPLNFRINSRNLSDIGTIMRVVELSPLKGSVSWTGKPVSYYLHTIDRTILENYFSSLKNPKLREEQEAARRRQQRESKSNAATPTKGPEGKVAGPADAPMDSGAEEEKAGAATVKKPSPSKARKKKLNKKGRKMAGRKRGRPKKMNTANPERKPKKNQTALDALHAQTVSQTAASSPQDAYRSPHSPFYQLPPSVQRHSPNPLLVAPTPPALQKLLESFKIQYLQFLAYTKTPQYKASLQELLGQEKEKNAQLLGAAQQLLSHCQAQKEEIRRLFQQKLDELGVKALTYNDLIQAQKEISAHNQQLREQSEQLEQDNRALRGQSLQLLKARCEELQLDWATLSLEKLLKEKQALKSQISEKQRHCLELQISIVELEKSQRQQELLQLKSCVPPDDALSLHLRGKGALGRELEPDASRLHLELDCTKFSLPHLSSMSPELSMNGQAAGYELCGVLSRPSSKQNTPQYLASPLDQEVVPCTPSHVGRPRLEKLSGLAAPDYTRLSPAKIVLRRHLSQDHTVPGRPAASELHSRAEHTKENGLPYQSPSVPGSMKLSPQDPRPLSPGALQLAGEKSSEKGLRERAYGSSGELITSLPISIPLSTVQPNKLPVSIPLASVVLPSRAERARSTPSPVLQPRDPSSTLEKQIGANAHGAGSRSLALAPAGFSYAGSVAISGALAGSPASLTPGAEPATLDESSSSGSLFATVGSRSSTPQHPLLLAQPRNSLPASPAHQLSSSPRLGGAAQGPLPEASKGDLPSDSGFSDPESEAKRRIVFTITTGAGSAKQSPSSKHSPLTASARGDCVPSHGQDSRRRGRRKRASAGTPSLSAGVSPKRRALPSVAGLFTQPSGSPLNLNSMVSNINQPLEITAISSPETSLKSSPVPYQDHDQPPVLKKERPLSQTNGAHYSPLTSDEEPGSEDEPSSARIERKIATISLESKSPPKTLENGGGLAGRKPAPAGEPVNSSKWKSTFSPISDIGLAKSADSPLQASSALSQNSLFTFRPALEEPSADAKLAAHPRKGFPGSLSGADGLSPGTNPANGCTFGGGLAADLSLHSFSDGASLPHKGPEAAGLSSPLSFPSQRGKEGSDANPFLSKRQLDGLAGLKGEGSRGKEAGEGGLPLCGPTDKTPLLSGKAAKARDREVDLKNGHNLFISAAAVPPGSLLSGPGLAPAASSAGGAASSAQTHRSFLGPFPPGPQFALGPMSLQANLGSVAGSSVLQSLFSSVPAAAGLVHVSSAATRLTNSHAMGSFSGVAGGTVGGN

- pIC50 [1]: 6.00
- inhibition [2]: Active
- inhibition [3]: Active
- inhibition [6]: Active
SMILES: CN1CCC(=C2c3ccccc3C=Cc3ccccc32)CC1 [CYPROHEPTADINE]
- Activity [4]: inactive
- Activity [5]: Non-toxic
- Activity [7]: Non-toxic

Reference: ChEMBL document CHEMBL3808369, “Identification of Cyproheptadine as an Inhibitor of SET Domain Containing Lysine Methyltransferase 7/9 (Set7/9) That Regulates Estrogen-Dependent Transcription” (J Med Chem, 2016)
